Results on four compounds are retold here after ChEMBL document CHEMBL3399927, “Identification of novel inhibitors of Aurora A with a 3-(pyrrolopyridin-2-yl)indazole scaffold” (Bioorg Med Chem, 2015).

Molecules are shown by their SMILES. Active and inactive are the calls of the source. The calls are words filed in the database; no cut-off is given here.

A short description of data set [1]: Cell cycle arrest in human HCT116 cells assessed as accumulation at G2/M phase at 200 nM after 24 hrs by FACS analysis. Particulars: HCT-116. The data set is classed as functional, cell-based. (In general: Flow cytometry measures light scatter and fluorescence of single cells or particles in a stream.)
The target in another data set is T1, Aurora kinase A (Homo sapiens, UniProt O14965).
T1 sequence (O14965 whole entry): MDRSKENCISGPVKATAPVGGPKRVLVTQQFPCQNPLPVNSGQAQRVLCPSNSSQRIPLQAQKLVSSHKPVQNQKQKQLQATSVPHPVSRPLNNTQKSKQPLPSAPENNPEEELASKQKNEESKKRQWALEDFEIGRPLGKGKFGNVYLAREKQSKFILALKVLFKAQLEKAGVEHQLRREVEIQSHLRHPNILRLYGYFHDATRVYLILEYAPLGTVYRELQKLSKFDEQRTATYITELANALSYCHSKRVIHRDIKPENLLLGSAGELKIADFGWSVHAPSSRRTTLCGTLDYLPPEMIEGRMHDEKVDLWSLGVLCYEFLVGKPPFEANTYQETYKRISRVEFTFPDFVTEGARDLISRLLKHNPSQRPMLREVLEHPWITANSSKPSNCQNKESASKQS
As to the kind of experiment: Inhibition of human full length Aurora A by Z'-LYTE assay.

Data set [2] deals with HCT-116. Description: Induction of apoptosis in human HCT116 cells at 200 nM after 24 hrs by FACS analysis relative to control. The data set is classed as functional.
A short description of data set [3]: Antiproliferative activity against human HCT116 cells after 72 hrs by MTT assay. Particulars: HCT-116, 72 h. The class given is functional, cell-based. The gist of the method: (§1)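 Cells grown in RPMI-1640 with heat-inactivated 10% FBS, penicillin 100 units/mL and streptomycin 100 μg/mL, at 37 °C under 20% O2, 5% CO2. Compounds dissolved in DMSO at 10.0 mg/mL (stock), then diluted. Cells were plated for 24 h, exposed to a range of concentrations for 72 h, and viability was read by MTT. IC50 is 50% absorbance inhibition versus control cells; means of three experiments.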
(Tetrazolium dyes change colour on reduction, which living cells bring about.)

Data set [4] concerns the target Protein kinase C (PKC) (Homo sapiens) (UniProt O94806+P41743+P17252+P05129+Q05655+P05771+Q05513+Q02156+P24723+Q15139+Q04759). Description: Inhibition of PKC (unknown origin) at 1 ug/ml relative to control. An outline of the steps:
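Fixed-concentration screen at 1 µg/mL with a Z'-LYTE kinase assay kit.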

Another data set relates to KB. As to the kind of experiment: Antiproliferative activity against human KB cells after 72 hrs by MTT assay. The data set is classed as functional, cell-based. The gist of the method:
as §1

A further data set deals with A549. As to the kind of experiment: Antiproliferative activity against human A549 cells after 72 hrs by MTT assay. The class given is functional, cell-based. Particulars: A549, 72 h.
For data set [5], the target named is Glycogen synthase kinase-3 beta (Homo sapiens) (UniProt P49841). As to the kind of experiment: Inhibition of GSK3beta (unknown origin) at 1 ug/ml relative to control.
Glycogen synthase kinase-3 beta (Homo sapiens), sequence (P49841 whole entry, looked up): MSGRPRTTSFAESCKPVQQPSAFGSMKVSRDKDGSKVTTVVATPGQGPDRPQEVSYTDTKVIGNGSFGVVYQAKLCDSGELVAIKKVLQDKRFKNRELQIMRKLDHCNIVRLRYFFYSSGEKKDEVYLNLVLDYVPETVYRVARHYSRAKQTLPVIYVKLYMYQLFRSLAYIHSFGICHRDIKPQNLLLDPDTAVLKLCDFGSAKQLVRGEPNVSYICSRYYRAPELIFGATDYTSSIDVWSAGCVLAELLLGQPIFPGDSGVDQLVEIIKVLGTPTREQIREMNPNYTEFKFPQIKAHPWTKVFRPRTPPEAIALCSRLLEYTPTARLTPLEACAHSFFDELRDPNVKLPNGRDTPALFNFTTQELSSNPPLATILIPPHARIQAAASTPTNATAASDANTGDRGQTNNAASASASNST
Data set [6] in a line: Antiproliferative activity against human SMMC7721 cells after 72 hrs by MTT assay. The class given is functional, cell-based. To be noted: SMMC-7721, 72 h. The gist of the method: as §1
Data set [7] can be described thus: Antiproliferative activity against human HL60 cells after 72 hrs by MTT assay. The data set is classed as functional, cell-based. To be noted: HL-60, 72 h. The gist of the method: as §1
For data set [8], the target named is Dual specificity mitogen-activated protein kinase kinase 1 (Homo sapiens) (UniProt Q02750). Description: Inhibition of MEK1 (unknown origin) at 1 ug/ml relative to control.
Dual specificity mitogen-activated protein kinase kinase 1 (Homo sapiens), sequence (Q02750 whole entry): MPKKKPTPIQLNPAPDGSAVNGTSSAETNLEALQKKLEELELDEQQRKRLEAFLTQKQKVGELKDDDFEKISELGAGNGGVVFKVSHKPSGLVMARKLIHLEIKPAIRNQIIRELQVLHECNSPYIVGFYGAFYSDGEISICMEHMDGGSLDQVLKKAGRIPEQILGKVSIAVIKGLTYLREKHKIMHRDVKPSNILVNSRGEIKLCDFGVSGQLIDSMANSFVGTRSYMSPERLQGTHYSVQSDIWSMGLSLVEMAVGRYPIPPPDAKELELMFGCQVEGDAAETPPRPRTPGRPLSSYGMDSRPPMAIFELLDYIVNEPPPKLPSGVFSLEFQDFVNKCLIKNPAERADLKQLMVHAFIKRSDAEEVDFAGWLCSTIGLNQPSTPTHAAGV
For data set [9], the target named is Cyclin-dependent kinase 2 (Homo sapiens) (UniProt P24941). As to the kind of experiment: Inhibition of CDK2 (unknown origin) at 1 ug/ml relative to control.
Data set [10] has as its system HCT-116. As to the kind of experiment: Ratio of taxol IC50 to compound IC50 for human HCT116 cells. The data set is classed as functional.
Data set [11] in a line: Apparent permeability across apical to basolateral side in MDCK cells by HPLC. To be noted: dog. The class given is ADME, cell-based, Canis lupus familiaris.
A short description of data set [12]: Cell cycle arrest in human HCT116 cells assessed as accumulation at G2/M phase after 24 hrs by FACS analysis. The data set is classed as functional, cell-based. Particulars: HCT-116.
The target of data set [13] is T2, Inhibitor of nuclear factor kappa-B kinase subunit beta (Homo sapiens) (UniProt O14920).
T2 sequence (whole entry): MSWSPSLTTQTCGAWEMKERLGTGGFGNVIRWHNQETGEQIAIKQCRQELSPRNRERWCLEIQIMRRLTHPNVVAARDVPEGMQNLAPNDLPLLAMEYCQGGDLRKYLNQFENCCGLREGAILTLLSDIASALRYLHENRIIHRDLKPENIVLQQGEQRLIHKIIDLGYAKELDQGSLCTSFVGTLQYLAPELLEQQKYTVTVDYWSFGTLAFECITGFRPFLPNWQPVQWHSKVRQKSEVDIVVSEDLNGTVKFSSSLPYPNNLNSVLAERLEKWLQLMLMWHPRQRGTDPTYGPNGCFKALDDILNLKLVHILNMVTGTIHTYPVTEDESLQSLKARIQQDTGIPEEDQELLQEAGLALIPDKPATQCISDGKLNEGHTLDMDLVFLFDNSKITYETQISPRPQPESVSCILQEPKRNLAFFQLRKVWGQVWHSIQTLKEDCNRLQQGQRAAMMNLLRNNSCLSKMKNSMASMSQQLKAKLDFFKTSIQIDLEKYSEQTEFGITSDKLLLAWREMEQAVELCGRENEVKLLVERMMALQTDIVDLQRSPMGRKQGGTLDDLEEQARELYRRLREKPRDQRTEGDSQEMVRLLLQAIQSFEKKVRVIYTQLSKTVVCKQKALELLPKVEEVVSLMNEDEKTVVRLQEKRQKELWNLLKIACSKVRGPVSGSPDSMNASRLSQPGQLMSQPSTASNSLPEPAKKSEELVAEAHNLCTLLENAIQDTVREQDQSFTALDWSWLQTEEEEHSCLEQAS
Description: Inhibition of IKKbeta (unknown origin) at 1 ug/ml relative to control.

In data set [14] the target is Serine/threonine-protein kinase B-raf (Homo sapiens) (UniProt P15056). Description: Inhibition of BRAF (unknown origin) at 1 ug/ml relative to control.
Serine/threonine-protein kinase B-raf (Homo sapiens), sequence (P15056 whole entry): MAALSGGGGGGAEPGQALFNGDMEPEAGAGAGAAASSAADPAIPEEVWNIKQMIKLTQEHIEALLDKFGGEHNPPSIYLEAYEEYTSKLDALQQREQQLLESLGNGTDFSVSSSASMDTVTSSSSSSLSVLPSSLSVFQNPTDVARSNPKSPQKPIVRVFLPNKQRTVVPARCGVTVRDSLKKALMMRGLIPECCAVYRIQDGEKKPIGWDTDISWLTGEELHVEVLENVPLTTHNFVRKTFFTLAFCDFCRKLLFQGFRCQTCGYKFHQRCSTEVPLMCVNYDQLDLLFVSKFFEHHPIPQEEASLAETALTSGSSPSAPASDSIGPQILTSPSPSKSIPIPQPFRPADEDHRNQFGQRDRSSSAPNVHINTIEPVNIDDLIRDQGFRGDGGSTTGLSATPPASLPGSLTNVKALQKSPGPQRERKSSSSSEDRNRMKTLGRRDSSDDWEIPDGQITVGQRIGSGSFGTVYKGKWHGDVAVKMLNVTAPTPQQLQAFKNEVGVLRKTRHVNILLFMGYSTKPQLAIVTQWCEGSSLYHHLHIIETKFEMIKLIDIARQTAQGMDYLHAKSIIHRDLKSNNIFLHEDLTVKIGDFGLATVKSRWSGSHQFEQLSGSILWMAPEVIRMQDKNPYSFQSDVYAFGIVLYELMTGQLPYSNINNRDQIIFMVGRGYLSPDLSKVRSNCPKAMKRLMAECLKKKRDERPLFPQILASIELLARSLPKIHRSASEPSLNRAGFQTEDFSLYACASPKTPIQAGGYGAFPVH
Data set [15] addresses T3, Aurora kinase A (Homo sapiens) (UniProt O14965).
T3 sequence (whole entry): T1 sequence (O14965 whole entry)
Description: Inhibition of human full length Aurora A at 1 ug/ml by Z'-LYTE assay.

Data set [16] addresses T4, Serine/threonine-protein kinase Chk1 (Homo sapiens) (UniProt O14757).
T4 sequence (whole entry): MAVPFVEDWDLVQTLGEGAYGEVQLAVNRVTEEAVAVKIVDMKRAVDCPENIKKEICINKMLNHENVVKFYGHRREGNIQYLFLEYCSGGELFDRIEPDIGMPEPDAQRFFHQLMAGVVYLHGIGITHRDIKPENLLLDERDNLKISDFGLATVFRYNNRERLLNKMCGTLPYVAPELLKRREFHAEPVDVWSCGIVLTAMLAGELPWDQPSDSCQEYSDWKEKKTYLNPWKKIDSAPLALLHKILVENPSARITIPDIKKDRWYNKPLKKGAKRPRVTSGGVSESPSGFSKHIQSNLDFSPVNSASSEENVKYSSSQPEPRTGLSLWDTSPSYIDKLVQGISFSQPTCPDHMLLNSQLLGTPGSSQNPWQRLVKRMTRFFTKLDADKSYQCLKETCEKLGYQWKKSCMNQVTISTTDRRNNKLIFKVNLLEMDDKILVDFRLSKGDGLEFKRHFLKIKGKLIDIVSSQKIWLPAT
Description: Inhibition of CHK1 (unknown origin) at 1 ug/ml relative to control. An outline of the steps:
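Fixed-concentration screen at 1 µg/mL using the luminescent ADP-Glo assay.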

For data set [17], the target named is Cell division cycle 7-related protein kinase (Homo sapiens) (UniProt O00311). As to the kind of experiment: Inhibition of CDC7 (unknown origin).
Cell division cycle 7-related protein kinase (Homo sapiens), sequence (O00311 whole entry, looked up): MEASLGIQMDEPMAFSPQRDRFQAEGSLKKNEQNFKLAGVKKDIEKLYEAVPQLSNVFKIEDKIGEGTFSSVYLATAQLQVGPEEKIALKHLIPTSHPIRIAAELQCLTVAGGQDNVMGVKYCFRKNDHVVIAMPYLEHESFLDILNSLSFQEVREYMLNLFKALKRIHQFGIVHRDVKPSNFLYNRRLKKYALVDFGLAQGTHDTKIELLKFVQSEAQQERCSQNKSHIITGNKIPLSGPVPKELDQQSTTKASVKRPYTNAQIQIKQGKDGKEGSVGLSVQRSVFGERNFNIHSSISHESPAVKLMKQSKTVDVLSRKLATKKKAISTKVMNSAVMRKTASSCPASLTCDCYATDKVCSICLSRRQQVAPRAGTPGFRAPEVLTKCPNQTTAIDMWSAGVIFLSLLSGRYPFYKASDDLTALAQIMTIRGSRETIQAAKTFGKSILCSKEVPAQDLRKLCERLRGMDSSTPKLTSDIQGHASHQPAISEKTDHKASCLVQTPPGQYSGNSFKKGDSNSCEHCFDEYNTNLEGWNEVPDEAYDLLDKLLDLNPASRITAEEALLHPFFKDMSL

A word on the IC50: it is the concentration needed to halve the response being measured. The low end stands for greater potency in that assay, the high end for weaker potency in that assay. The term inhibition denotes how much of the control response was suppressed. A high value points to strong suppression. By Papp A→B is commonly meant how fast a substance crosses the layer from the apical side. For `CN(C(=O)Nc1ccccc1)c1ccc2[nH]c(-c3n[nH]c4ccccc34)cc2n1`, the outcome in data set [1] was Active. In addition, the IC50 came to 519 nM on Aurora kinase A; 1.3 nM in [3]; 32 nM in the data set on KB; 1430 nM in the data set with A549; 280 nM in data set [6]; 8.3 nM in data set [7]. The results for the Activity (in the data set with HCT-116 [2]; in [12]) were 25.4% and “Dose-dependent effect”, respectively. Further, the inhibition in data set [4] came to 0.62%; in data set [5] it was 19.3%; in data set [8], 6.64%; in [9] it was 13.8%; in [13] it was 0.55%; in data set [14], 16.4%. The inhibition is 75.4% in data set [15] and 20.5% in data set [16]. Further, the “Ratio IC50” value in the data set with HCT-116 [10] amounted to 3. For the same compound, the Papp A→B in data set [11] turned out to be 6.07 ×10⁻⁶ cm/s.

In data set [17], `N#Cc1ccc2c(-c3cc4cc(CN5CCOCC5)ccc4[nH]3)n[nH]c2c1` displayed an IC50 of 11 nM.

Turning to `CN(C(=O)c1ccccc1)c1ccc2[nH]c(-c3n[nH]c4ccccc34)cc2n1`, the IC50 came out at 32 nM against Aurora kinase A; 10600 nM in [3]; 8580 nM in the data set with KB; 13800 nM with A549; 12500 nM in [6]; 4850 nM in data set [7]. The inhibition was 5.4% in [4]; 18.6% in data set [5]; 3.85% in data set [8]; 28.2% in data set [9]; 8.06% in data set [13]; 11.7% in data set [14]. Moreover, the inhibition in data set [15] amounted to 95.8%; in data set [16], 8.3%. Further, in [11], the Papp A→B turned out to be 2.07 ×10⁻⁶ cm/s.

`CN(C(=O)c1ccc(Cl)cc1)c1ccc2[nH]c(-c3n[nH]c4ccccc34)cc2n1`: the IC50 against Aurora kinase A is 46 nM; in data set [3], 3000 nM; with KB it was 630 nM; in the data set with A549 it was 2220 nM; in [6] it was 2420 nM; in data set [7], 450 nM. In addition, the inhibition was 10.6% in data set [4]; 27.8% in [5]; 1.98% in data set [8]; 35.5% in data set [9]; 0.94% in data set [13]; 14.4% in data set [14]. For the same compound, the inhibition in data set [15] worked out at 95%; in data set [16] it was 1%. Moreover, the Papp A→B in data set [11] was determined as 3.95 ×10⁻⁶ cm/s.
